Laboratory results: ChEMBL document CHEMBL3286351, “Antibacterial evaluation of structurally amphipathic, membrane active small cationic peptidomimetics: synthesized by incorporating 3-amino benzoic acid as peptidomimetic element” (Eur J Med Chem, 2014)
≈ marks a conversion by molar mass, not a printed value. Calls of active or inactive are those of the source. The rule behind the calls is not given here. Where a SMILES comes first, the peptide text is derived from it. [ ]: non-standard residue; d: D form. 3Abz = Nc1cccc(C(=O)O)c1; Orn = NCCC[CH](N)C(=O)O

Tests used:
[1] = test system: Staphylococcus epidermidis; experiment: Antibacterial activity against methicillin-resistant Staphylococcus epidermidis ATCC 51625 assessed as growth inhibition after 18 hrs by CLSI microdilution broth assay; assay type: functional; conditions: ATCC 51625, 18 h
In short: (§1)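 Modified CLSI broth microdilution in Mueller-Hinton broth. Wells held 90 µL of about 2 × 10^5 CFU/mL inoculum plus 10 µL of serially diluted peptidomimetic, range 0.7-100 µg/mL. Plates were incubated overnight with agitation at 37 °C and absorbance read at 600 nm after 18 h. Controls: inoculum without compound, and uninoculated broth. Run in triplicate.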

[2] = Induction of hemolysis in human RBC assessed as hemoglobin release after 1 hr by microtiter plate reader analysis; assay type: cell-based, Erythrocyte; conditions: for HC10: erythrocyte, 1 h; for HC50 at 1 h: red blood cells
In short: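 Freshly isolated human RBCs washed three times in PBS (35 mM phosphate, 150 mM NaCl, pH 7.2) and used as a 4% (v/v) suspension. Mixed 1:1 with twofold serial dilutions of compound, incubated 1 h at 37 °C without agitation, then centrifuged. Supernatant A540 read. PBS defined 0% and 1% Triton X-100 defined 100% lysis; HC50 and HC10 derived.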

[3] = Selectivity ratio of HC50 for hemolysis in human RBC to MIC for Staphylococcus aureus
HaCaT [4] = experiment: Cytotoxicity against human HaCaT cells assessed as decrease in cell viability after 24 hrs by MTT assay; assay type: cell-based
In short: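 HaCaT keratinocytes grown as a monolayer in DMEM with 10% FBS and penicillin/streptomycin, 37 °C, 5% CO2. Seeded 24 h, then exposed to compound for 24 h. MTT (5 mg/mL stock in PBS) added for 4 h; formazan dissolved in isopropanol and read at 570 nm. Growth inhibition calculated relative to medium-only controls. Two independent experiments in triplicate.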

HaCaT [5] = experiment: Cytotoxicity against human HaCaT cells at 100 to 500 ug/ml after 24 hrs by LDH release assay; assay type: cell-based
In short: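 HaCaT cells (DMEM with 10% FBS, 37 °C, 5% CO2) seeded for 24 h, then treated with varying concentrations for 24 h. LDH measured at 490 nm in both supernatant and trypsinized cell lysate with a non-radioactive kit. % release = supernatant/(supernatant + lysate) × 100. Two independent experiments in triplicate.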

Staphylococcus aureus [6] = experiment: Bactericidal activity against Staphylococcus aureus MTCC 3160 assessed as number of bacteria at 4 times MIC measured within 30 mins by time kill assay (reference value: 10^6 CFU/ml); assay type: functional
In short: (§2)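 Time-kill assay. […] Aliquots taken at fixed intervals were serially diluted and plated on Mueller-Hinton agar. CFU were counted after 24 h at 37 °C. Two independent experiments, each in triplicate.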

Escherichia coli [7] = experiment: Bactericidal activity against Escherichia coli MTCC 723 assessed as number of bacteria at 4 times MIC measured within 30 mins by time kill assay (reference value: 10^6 CFU/ml); assay type: functional; in short: as §2
Lipid bilayer [8] = experiment: Membrane permeabilization in bacterial membrane model consisting large unilamellar vesicle of dipalmitoylphosphatidylcholine:dipalmitoylphosphatidylglycerol at ratio of 7:3 assessed as calcein release at 15 ug/ml after 20 mins by fluorescence assay; assay type: cell membranes
In short: (§3)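 LUVs of DPPC:DPPG 7:3 (w/w) loaded with 70 mM calcein (150 mM NaCl, 0.1 mM EDTA, pH 7.4). Made by freeze-thaw and extrusion through 100 nm filters; free dye removed on Sephadex G-50; diameter 110-130 nm. Diluted to 40 µM lipid and exposed to 5-15 µg/mL compound. Fluorescence read at ex 490/em 520 nm each minute for 20 min, then every 10 min. Triton X-100 defined 100% release.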

Lipid bilayer [9] = experiment: Membrane permeabilization in bacterial membrane model consisting large unilamellar vesicle of dipalmitoylphosphatidylcholine:dipalmitoylphosphatidylglycerol at ratio of 7:3 assessed as calcein release at 5 ug/ml after 50 mins by fluorescence assay; assay type: cell membranes; in short: as §3
Lipid bilayer [10] = experiment: Membrane permeabilization in bacterial membrane model consisting large unilamellar vesicle of dipalmitoylphosphatidylcholine:dipalmitoylphosphatidylglycerol at ratio of 7:3 assessed as calcein release after 5 mins by fluorescence assay; assay type: cell membranes; in short: as §3
[11] = Membrane permeabilization in mammalian membrane model consisting large unilamellar vesicle of dipalmitoylphosphatidylcholine:cholesterol at ratio of 10:1 assessed as calcein release at 15 ug/ml after 5 mins by fluorescence assay; assay type: cell membranes
In short: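 LUVs of DPPC/cholesterol 10:1 (w/w) loaded with calcein, extruded through 100 nm filters, and cleared of free dye on Sephadex G-50. Diluted to 40 µM lipid in calcein-free buffer (150 mM NaCl, 0.1 mM EDTA). Calcein release read at ex 490/em 520 nm, normalized to Triton X-100 lysis.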

Escherichia coli [12] = experiment: Induction of membrane damage in Escherichia coli at 4 times MIC after 2 hrs by DAPI/propidium iodide staining based fluorescence microscopy; assay type: functional, organism-based
In short: (§4)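 Stained with PI (5 µg/mL) for 15 min in the dark at 0 °C, washed, then DAPI (10 µg/mL) for 15 min in the dark at 0 °C. Untreated cells processed identically as controls. Imaged by fluorescence microscopy with a 60× oil objective.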

Staphylococcus aureus [13] = experiment: Induction of membrane damage in Staphylococcus aureus at 4 times MIC after 2 hrs by DAPI/propidium iodide staining based fluorescence microscopy; assay type: functional, organism-based; in short: as §4
Staphylococcus aureus [14] = experiment: Antibacterial activity against Staphylococcus aureus MTCC 3160 assessed as growth inhibition treated for 16 days by two-fold dilution assay; assay type: functional, organism-based
Staphylococcus aureus [15] = experiment: Antibacterial activity against methicillin-resistant Staphylococcus aureus ATCC BAA-1720 assessed as growth inhibition treated for 16 days by two-fold dilution assay; assay type: functional, organism-based
In short: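 Serial-passage resistance study. Start from the initial MIC by broth microdilution, then expose cells to doubling dilutions in triplicate wells. After each 18 h incubation, pool the wells with the highest concentration still showing visible growth and re-inoculate at about 2 × 10^6 CFU/mL.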

Plasma [16] = experiment: Stability in human plasma assessed as compound degradation after 1 hr by RP-HPLC analysis; assay type: ADME, cell-free
In short: (§5)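 Compound (1 mg/mL stock in water; 50 µL) added to 1 mL fresh heparinized human plasma and held at 37 °C. Samples taken at 30 min, 1, 2, 6, 12 and 24 h. Proteins precipitated with 95% ethanol, cooled at 4 °C for 15 min and centrifuged at 18,000 g. Supernatant analyzed by RP-HPLC with UV detection at 280 nm.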

[17] = Stability in human plasma assessed as compound degradation after 2 hrs by RP-HPLC analysis; assay type: ADME, cell-free; conditions: read-out: Drug degradation; in short: as §5
Plasma [18] = experiment: Stability in human plasma assessed as compound degradation after 24 hrs by RP-HPLC analysis; assay type: ADME, cell-free; conditions: 24 h; in short: as §5
[19] = Proteolytic stability assessed as trypsin (unknown origin)-mediated compound degradation after 36 hrs by RP-HPLC analysis; assay type: ADME; conditions: human
In short: (§6)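 Compound at 1 mg/mL in 0.1 M NH4HCO3 (pH 8.2) combined with trypsin or α-chymotrypsin solution (1 mg enzyme per 50 mL of the same buffer) at 37 °C. Aliquots taken over time and quenched with 10% formic acid. Remaining compound quantified by C18 RP-HPLC. An enzyme-free control was run for each test.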

trypsin = experiment: (§7) Proteolytic stability assessed as trypsin (unknown origin)-mediated compound degradation by measuring compound remaining after 4 days by RP-HPLC analysis; assay type: ADME; conditions: human, trypsin; read-out: Stability; in short: as §6
[20] = Proteolytic stability assessed as alpha chymotrypsin (unknown origin)-mediated compound degradation after 24 hrs by RP-HPLC analysis; assay type: ADME; conditions: human; in short: as §6
alpha chymotrypsin = experiment: Proteolytic stability assessed as alpha chymotrypsin (unknown origin)-mediated compound degradation by measuring compound remaining after 4 days by RP-HPLC analysis; assay type: ADME; conditions: human, read-out: Stability; in short: as §6
[21] = Retention time of the compound by HPLC analysis; assay type: physicochemical
In short: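 Analytical RP-HPLC on a C18 column (5 µm, 4.6 × 250 mm) at room temperature. Run a linear gradient of 0.5-60% acetonitrile containing 0.05% TFA against water containing 0.05% TFA at 0.5 mL/min.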

Escherichia coli [22] = experiment: Antibacterial activity against Escherichia coli MTCC 723 assessed as growth inhibition after 18 hrs by CLSI microdilution broth assay; assay type: functional; conditions: MTCC 723, 18 h
Pseudomonas aeruginosa = experiment: Antibacterial activity against Pseudomonas aeruginosa MTCC 2295 assessed as growth inhibition after 18 hrs by CLSI microdilution broth assay; assay type: functional; conditions: MTCC 2295, 18 h
Staphylococcus aureus [23] = experiment: Antibacterial activity against Staphylococcus aureus MTCC 3160 assessed as growth inhibition after 18 hrs by CLSI microdilution broth assay; assay type: functional; conditions: MTCC 3160, 18 h
Bacillus subtilis = experiment: Antibacterial activity against Bacillus subtilis MTCC 2763 assessed as growth inhibition after 18 hrs by CLSI microdilution broth assay; assay type: functional; conditions: MTCC 2763, 18 h
Staphylococcus aureus [24] = experiment: Antibacterial activity against methicillin-resistant Staphylococcus aureus ATCC BAA-1720 assessed as growth inhibition after 18 hrs by CLSI microdilution broth assay; assay type: functional; conditions: ATCC BAA-1720, 18 h; in short: as §1
Lipid bilayer [25] = experiment: Membrane permeabilization in bacterial membrane model consisting large unilamellar vesicle of dipalmitoylphosphatidylcholine:dipalmitoylphosphatidylglycerol at ratio of 7:3 assessed as calcein release at 5 ug/ml after 90 mins by fluorescence assay; assay type: cell membranes; in short: as §3
Lipid bilayer [26] = experiment: Membrane permeabilization in bacterial membrane model consisting large unilamellar vesicle of dipalmitoylphosphatidylcholine:dipalmitoylphosphatidylglycerol at ratio of 7:3 assessed as calcein release at 15 ug/ml after 90 mins by fluorescence assay; assay type: cell membranes; in short: as §3
[27] = as §7; assay type: ADME; conditions: human, 96 h; in short: as §6

Row | SMILES | MIC [1] | HC10 [2] | HC50 at 1 h [2] | Selectivity ratio [3] | Activity (HaCaT [4]) | Activity (HaCaT [5]) | CFU/ml (Staphylococcus aureus [6]) | CFU/ml (Escherichia coli [7]) | Activity (Lipid bilayer [10]) | Activity [11] | Activity (Escherichia coli [12]) | Activity (Staphylococcus aureus [13]) | inhibition (Staphylococcus aureus [14]) | inhibition (Staphylococcus aureus [15]) | Stability (Plasma [18]) | Stability [20] | remaining at 96 h (alpha chymotrypsin) | Retention_time [21] | MIC (Escherichia coli [22]) | MIC (Pseudomonas aeruginosa) | other results
1 | N=C(N)NCCCC(NC(=O)C(Cc1c[nH]c2ccccc12)NC(=O)c1cccc(NC(=O)C(Cc2c[nH]c3ccccc23)NC(=O)C(CCCNC(=N)N)NC(=O)C(N)Cc2c[nH]c3ccccc23)c1)C(N)=O (stereo not given) (H-WRW[3Abz]WR-NH2; configuration not given here) | 5 µg/mL (≈ 4.96 µM) | 80 µg/mL | 310 µg/mL | 62 | Dose-dependent effect | Toxic | 1000 | 1000 | Dose-dependent effect | inactive | Active | Active | Active | Active | Stable | Stable | 70% | 27.34 min | 7.5 µg/mL (≈ 7.45 µM) | 12.5 µg/mL (≈ 12.4 µM) | Activity (Lipid bilayer [8]): 47%; Activity (Lipid bilayer [9]): 19%; Stability (Plasma [16]): Stable; metabolised at 2 h [17]: 6.58%; Stability [19]: Stable; remaining at 96 h (trypsin): 65%; MIC (Staphylococcus aureus [23]): 5 µg/mL (≈ 4.96 µM); MIC (Bacillus subtilis): 20 µg/mL (≈ 19.9 µM); MIC (Staphylococcus aureus [24]): 5.5 µg/mL (≈ 5.46 µM)
2 | NCCCC(NC(=O)C(Cc1c[nH]c2ccccc12)NC(=O)c1cccc(NC(=O)C(Cc2c[nH]c3ccccc23)NC(=O)C(CCCN)NC(=O)C(N)Cc2c[nH]c3ccccc23)c1)C(N)=O (stereo not given) (H-W[Orn]W[3Abz]W[Orn]-NH2; configuration not given here) | 6.25 µg/mL (≈ 6.77 µM) | 100 µg/mL | 390 µg/mL | 62.4 | Dose-dependent effect | Toxic | 1000 | 1000 | Dose-dependent effect | inactive | Active | Active | Active | Active | Stable | Stable | 70% | 25.378 min | 20 µg/mL (≈ 21.7 µM) | 15.5 µg/mL (≈ 16.8 µM) | Activity (Lipid bilayer [25]): 23%; Activity (Lipid bilayer [26]): 48%; Stability [27]: Stable; MIC (Staphylococcus aureus [23]): 6.25 µg/mL (≈ 6.77 µM); MIC (Bacillus subtilis): 25 µg/mL (≈ 27.1 µM); MIC (Staphylococcus aureus [24]): 5 µg/mL (≈ 5.42 µM)
